# In ChEMBL document CHEMBL1142126, “Triterpenoid pyrazines and benzopyrazines with cytotoxic activity” (J Nat Prod, 2007):
# Key:
# [1] = tested on: CCRF-CEM; assay: Cytotoxicity against human CEM cells after 72 hrs by MTT assay; type: cell-based
# Outline: (§1)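 Cells seeded at 2500-30 000 per well depending on growth characteristics, preincubated 24 h at 37 °C, 5% CO2. Compounds dissolved in 10% DMSO, added as four-fold dilutions, quadruplicate. 72 h exposure at 37 °C, 5% CO2, 100% humidity. MTT added for 1-4 h, formazan dissolved in 10% aqueous SDS (pH 5.5) overnight at 37 °C, OD 540 nm. Survival relative to control wells; TCS50 taken from dose-response curves.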
# [2] = tested on: A549; assay: Cytotoxicity against human A549 cells after 72 hrs by MTT assay; type: cell-based; conditions: A549, 72 h; outline: as §1
# [3] = tested on: HT-29; assay: Cytotoxicity against human HT29 cells after 72 hrs by MTT assay; type: cell-based; conditions: HT-29, 72 h; outline: as §1
# [4] = tested on: K562; assay: Cytotoxicity against human K562 cells after 72 hrs by MTT assay; type: cell-based; conditions: K562, 72 h; outline: as §1
# [5] = Cytotoxicity against human Pgp-positive multidrug-resistant K562-tax cells after 72 hrs by MTT assay; type: ADME, cell-based; outline: as §1
# [6] = tested on: PC-3; assay: Cytotoxicity against human PC3 cells after 72 hrs by MTT assay; type: cell-based; conditions: PC-3, 72 h; outline: as §1
# [7] = tested on: SK-MEL-2; assay: Cytotoxicity against human SK-MEL-2 cells after 72 hrs by MTT assay; type: cell-based; conditions: SK-MEL-2, 72 h
# Outline: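 Cells seeded at 2500–30 000/well by growth characteristics, preincubated 24 h at 37 °C, 5% CO2; four-fold dilutions of compound (dissolved in 10% DMSO) added, 72 h exposure at 37 °C, 5% CO2, 100% humidity; quadruplicate. MTT 1–4 h, formazan dissolved in 10% SDS (pH 5.5) overnight, OD 540 nm; survival vs control wells, TCS50 from dose–response curves.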
# [8] = Cytotoxicity against human U87-Mg cells after 72 hrs by MTT assay; type: cell-based, U-87MG ATCC; conditions: U-87 MG; outline: as §1
# [9] = tested on: CCRF-CEM; assay: Cytotoxicity against daunorubicin-resistant CEM-DNR-bulk cells after 72 hrs by MTT assay; type: cell-based; conditions: Homo sapiens; outline: as §1
# [10] = Cytotoxicity against B2-4 cells after 72 hrs by MTT assay; type: cell-based; conditions: Homo sapiens, B2-4, 72 h; outline: as §1
SMILES,IC50 [1],IC50 [2],IC50 [3],IC50 [4],IC50 [5],IC50 [6],further results
COC(=O)[C@@]12CC[C@]3(C)[C@H](CC[C@@H]4[C@@]5(C)CC[C@H](OC(C)=O)C(C)(C)[C@@H]5CC[C@]43C)C1=C(C(C)C)C(=O)C2=O,16 µM,13 µM,7 µM,6 µM,9 µM,14 µM,IC50 [7]: 14 µM; IC50 [8]: 74 µM; IC50 [9]: 5 µM
CC1(C)CC[C@]23CC[C@]4(C)[C@H](CC[C@@H]5[C@@]6(C)Cc7nccnc7C(C)(C)[C@@H]6CC[C@]54C)[C@H]2[C@H]1OC3,250 µM,–,–,–,–,–,–
CC(=O)OC1CC[C@]2(C)[C@H]3CC[C@H]4C5=C(CC[C@@]4(C)[C@]3(C)CC[C@H]2C1(C)C)c1nccnc1[C@H]5C(C)C (some centres not stated),244 µM,–,–,–,–,–,–
CC(C)C1=C2CC[C@]3(C)[C@H](CC[C@@H]4[C@H]5[C@H]6O[C@@]5(CCC6(C)C)CC[C@]43C)[C@@]2(C)C(=O)C1=O,250 µM,–,–,–,–,–,–
C=C(C)[C@@H]1CC[C@]2(C(=O)OC)CC[C@]3(C)[C@H](CC[C@@H]4[C@@]5(C)Cc6nccnc6C(C)(C)[C@@H]5CC[C@]43C)[C@@H]12,250 µM,–,–,–,–,–,–
CC(=O)OC[C@@]12CC[C@]3(C)[C@H](CC[C@@H]4[C@@]5(C)CCC(OC(C)=O)C(C)(C)[C@@H]5CC[C@]43C)C1=C(C(C)C)c1nccnc12 (some centres not stated),215 µM,–,–,–,–,–,–
C=C(C)[C@@H]1CC[C@]2(CO)CC[C@]3(C)[C@H](CC[C@@H]4[C@@]5(C)Cc6nc7ccccc7nc6C(C)(C)[C@@H]5CC[C@]43C)[C@@H]12,178 µM,–,–,–,–,–,–
CC(C)[C@@H]1CC[C@]2(CO)CC[C@]3(C)[C@H](CC[C@@H]4[C@@]5(C)Cc6nc7ccccc7nc6C(C)(C)[C@@H]5CC[C@]43C)[C@@H]12,35 µM,–,–,–,–,–,–
COC(=O)[C@]12CC[C@@H](C(C)C)[C@@H]1[C@H]1CC[C@@H]3[C@@]4(C)Cc5nccnc5C(C)(C)[C@@H]4CC[C@@]3(C)[C@]1(C)CC2,151 µM,220 µM,164 µM,201 µM,91 µM,227 µM,IC50 [8]: 231 µM; IC50 [10]: 94 µM; IC50 [9]: 235 µM
C=C(C)[C@@H]1CC[C@]2(C(=O)O)CC[C@]3(C)[C@H](CC[C@@H]4[C@@]5(C)Cc6nc7ccccc7nc6C(C)(C)[C@@H]5CC[C@]43C)[C@@H]12,42 µM,48 µM,96 µM,86 µM,118 µM,64 µM,IC50 [7]: 192 µM
CC(C)[C@@H]1CC[C@]2(C(=O)O)CC[C@]3(C)[C@H](CC[C@@H]4[C@@]5(C)Cc6nc7ccccc7nc6C(C)(C)[C@@H]5CC[C@]43C)[C@@H]12,124 µM,122 µM,123 µM,113 µM,117 µM,103 µM,IC50 [8]: 148 µM; IC50 [10]: 99 µM; IC50 [9]: 198 µM
C=C(C)[C@@H]1CC[C@]2(CO)CC[C@]3(C)[C@H](CC[C@@H]4[C@@]5(C)Cc6nccnc6C(C)(C)[C@@H]5CC[C@]43C)[C@@H]12,101 µM,–,–,–,–,–,–
CC(C)[C@@H]1CC[C@]2(CO)CC[C@]3(C)[C@H](CC[C@@H]4[C@@]5(C)Cc6nccnc6C(C)(C)[C@@H]5CC[C@]43C)[C@@H]12,74 µM,–,–,–,–,–,–
C=C(C)[C@@H]1CC[C@]2(C(=O)OCOC(=O)C(C)(C)C)CC[C@]3(C)[C@H](CC[C@@H]4[C@@]5(C)Cc6nccnc6C(C)(C)[C@@H]5CC[C@]43C)[C@@H]12,232 µM,51 µM,250 µM,100 µM,149 µM,250 µM,IC50 [7]: 250 µM
CC(=O)OC[C@@]12CC[C@]3(C)[C@H](CC[C@@H]4[C@@]5(C)CC[C@H](OC(C)=O)C(C)(C)[C@@H]5CC[C@]43C)C1=C(C(C)C)C(=O)C2=O,250 µM,103 µM,250 µM,250 µM,250 µM,208 µM,IC50 [7]: 170 µM
CC(C)C1=C2CC[C@]3(C)[C@H](CC[C@H]4C5[C@H]6O[C@@]5(CCC6(C)C)CC[C@]43C)[C@@]2(C)c2nccnc21 (some centres not stated),250 µM,–,–,–,–,–,–
CC(C)C1=C2CC[C@]3(C)[C@H](CC[C@@H]4[C@H]5[C@H]6O[C@@]5(CCC6(C)C)CC[C@]43C)[C@@]2(C)c2nc3ccccc3nc21,250 µM,–,–,–,–,–,–

SMILES,IC50 [1],IC50 [2],IC50 [3],IC50 [4],IC50 [5],IC50 [6],further results
COC(=O)[C@]12CC[C@@H](C(C)C)[C@@H]1[C@H]1CC[C@@H]3[C@@]4(C)Cc5nc6ccccc6nc5C(C)(C)[C@@H]4CC[C@@]3(C)[C@]1(C)CC2,250 µM,–,–,–,–,–,–
CC1(C)CC[C@]23CC[C@]4(C)[C@H](CC[C@@H]5[C@@]6(C)Cc7nc8ccccc8nc7C(C)(C)[C@@H]6CC[C@]54C)[C@H]2[C@H]1OC3,250 µM,–,–,–,–,–,–
C=C(C)[C@@H]1CC[C@]2(C(=O)OCOC(C)=O)CC[C@]3(C)[C@H](CC[C@@H]4[C@@]5(C)Cc6nccnc6C(C)(C)[C@@H]5CC[C@]43C)[C@@H]12,12 µM,1 µM,77 µM,2 µM,35 µM,35 µM,IC50 [7]: 69 µM
COC(=O)[C@@]12CC[C@]3(C)[C@@H](CC[C@@H]4[C@@]5(C)CCC(OC(C)=O)C(C)(C)[C@@H]5CC[C@]43C)C1=C(C(C)C)c1nccnc12 (some centres not stated),250 µM,–,–,–,–,–,–
COC(=O)[C@@]12CC[C@]3(C)[C@H](CC[C@@H]4[C@@]5(C)CCC(OC(C)=O)C(C)(C)[C@@H]5CC[C@]43C)C1=C(C(C)C)c1nc3ccccc3nc12 (some centres not stated),192 µM,–,–,–,–,–,–
C=C(C)[C@@H]1CC[C@]2(C(=O)OC)CC[C@]3(C)[C@H](CC[C@@H]4[C@@]5(C)Cc6nc7ccccc7nc6C(C)(C)[C@@H]5CC[C@]43C)[C@@H]12,250 µM,250 µM,250 µM,245 µM,250 µM,250 µM,IC50 [8]: 250 µM; IC50 [10]: 47 µM; IC50 [9]: 250 µM
CC(=O)OC[C@@]12CC[C@]3(C)[C@@H](CC[C@@H]4[C@@]5(C)CCC(OC(C)=O)C(C)(C)[C@@H]5CC[C@]43C)C1=C(C(C)C)c1nc3ccccc3nc12 (some centres not stated),106 µM,101 µM,229 µM,70 µM,234 µM,233 µM,IC50 [7]: 231 µM
CC1(C)CC[C@]23CC[C@]4(C)[C@H](CC[C@@H]5[C@@]6(C)CC[C@H](O)C(C)(C)[C@@H]6CC[C@]54C)[C@H]2[C@H]1OC3 [ALLOBETULIN],250 µM,–,–,–,–,–,–
CC1(C)CC[C@]23CC[C@]4(C)[C@H](CC[C@@H]5[C@@]6(C)CCC(=O)C(C)(C)[C@@H]6CC[C@]54C)[C@H]2[C@H]1O3 [ALLOBETULONE],250 µM,–,–,–,–,–,–
C=C(C)[C@@H]1CC[C@]2(C(=O)O)CC[C@]3(C)[C@H](CC[C@@H]4[C@@]5(C)CC[C@H](O)C(C)(C)[C@@H]5CC[C@]43C)[C@@H]12 [BETULINIC ACID],30 µM,–,–,–,–,–,–
C=C(C)[C@@H]1CC[C@]2(CO)CC[C@]3(C)[C@H](CC[C@@H]4[C@@]5(C)CC[C@H](O)C(C)(C)[C@@H]5CC[C@]43C)[C@@H]12 [BETULIN],250 µM,–,–,–,–,–,–
C=C(C)[C@@H]1CC[C@]2(C(=O)O)CC[C@]3(C)[C@H](CC[C@@H]4[C@@]5(C)CCC(=O)C(C)(C)[C@@H]5CC[C@]43C)[C@@H]12 [BETUNOLIC ACID],20 µM,15 µM,17 µM,6 µM,17 µM,15 µM,IC50 [7]: 26 µM; IC50 [8]: 159 µM
CC(C)[C@@H]1CC[C@]2(C(=O)O)CC[C@]3(C)C(CCC4[C@@]5(C)CC[C@H](O)C(C)(C)C5CC[C@]43C)C12 (some centres not stated) [DIHYDROBETULINIC ACID],7 µM,–,–,–,–,–,–
CC(C)[C@@H]1CC[C@]2(C(=O)O)CC[C@]3(C)[C@H](CC[C@@H]4[C@@]5(C)CCC(=O)C(C)(C)[C@@H]5CC[C@]43C)[C@@H]12 [DIHYDROBETULONIC ACID],2 µM,–,–,–,–,–,–
C=C(C)[C@@H]1CC[C@]2(C(=O)OC)CC[C@]3(C)[C@H](CC[C@@H]4[C@@]5(C)CCC(=O)C(C)(C)[C@@H]5CC[C@]43C)[C@@H]12 [METHYL BETULONATE],250 µM,–,–,–,–,–,–
COC(=O)[C@]12CC[C@@H](C(C)C)[C@@H]1[C@H]1CC[C@@H]3[C@@]4(C)CCC(=O)C(C)(C)[C@@H]4CC[C@@]3(C)[C@]1(C)CC2 [METHYL DIHYDROBETULONATE],173 µM,–,–,–,–,–,–
